Source: ChEMBL document CHEMBL3352332, “Synthesis and SAR study of novel anticancer and antimicrobial naphthoquinone amide derivatives” (Bioorg Med Chem Lett, 2014)
pIC50: −log10 of the molar value. In brackets after ≈: the same amount, converted by molar mass. Activity calls are given as the source filed them. No cut-off for these calls is given here.

Assays:
Candida albicans [1] = test: Antifungal activity against fluconazole-resistant Candida albicans at 100 ug/well after 24 hrs by well diffusion assay; format: functional; conditions: for zone of inhibition at 100 µg/disc: read-out: DIZ
How it was run: (§1)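 Agar well diffusion on Mueller Hinton agar: 17 h cultures swabbed over the surface, wells cut with a cork borer after 10 min. Each well loaded with 10 µl of a 10 mg/mL DMSO stock (100 µg/well), with a DMSO control well. Plates incubated at 37 °C for 24 h. Zone of inhibition diameter measured in mm.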

Staphylococcus aureus [2] = test: Antibacterial activity against methicillin-resistant Staphylococcus aureus at 100 ug/well after 24 hrs by well diffusion assay; format: functional; conditions: for zone of inhibition at 100 µg/disc: read-out: DIZ; how it was run: as §1
Staphylococcus aureus [3] = test: Antibacterial activity against methicillin-resistant Staphylococcus aureus by NCCLS method; format: functional
Candida albicans [4] = test: Antifungal activity against fluconazole-resistant Candida albicans by NCCLS method; format: functional
Pseudomonas aeruginosa = test: Antibacterial activity against Pseudomonas aeruginosa MTCC 201 at 100 ug/well after 24 hrs by well diffusion assay; format: functional
How it was run: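 17 h bacterial cultures swabbed onto Mueller Hinton agar; after 10 min wells were cut with a cork borer and loaded with compound from a 10 mg/mL stock, with a DMSO control. Plates were held at 37 °C for 24 h, and susceptibility was read as the diameter of the zone of inhibition in mm.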

SAS = test: Cytotoxicity against human SAS cells assessed as reduction in cell viability after 48 hrs by MTT assay; format: functional, cell-based
HeLa = test: Cytotoxicity against human HeLa cells assessed as reduction in cell viability after 48 hrs by MTT assay; format: functional, cell-based

Row | SMILES | zone of inhibition at 100 µg/disc (Candida albicans [1]) [mm] | zone of inhibition at 100 µg/disc (Staphylococcus aureus [2]) [mm] | MIC (Staphylococcus aureus [3]) [µg/mL] | MIC (Candida albicans [4]) [µg/mL] | diameter of the inhibition zone (DIZ) (Pseudomonas aeruginosa) | pIC50 (SAS) | pIC50 (HeLa) | diameter of the inhibition zone (DIZ) (Candida albicans [1]) | diameter of the inhibition zone (DIZ) (Staphylococcus aureus [2]) | zone of inhibition at 100 µg/disc (Pseudomonas aeruginosa; MTCC 201, 24 h, read-out: DIZ) [mm]
1 | COC(=O)[C@H](C)NC(=O)CSC1=C(C)C(=O)c2cccc(OC)c2C1=O | 18 | 18 | 125 (≈ 331 µM) | 125 (≈ 331 µM) | inactive | – | – | – | – | –
2 | COC(=O)[C@H](CC(C)C)NC(=O)CSC1=C(C)C(=O)c2ccccc2C1=O | 20 | 18 | 15.6 (≈ 40.1 µM) | 15.6 (≈ 40.1 µM) | inactive | – | – | – | – | –
3 | CC[C@H](C)[C@H](NC(=O)CSC1=CC(=O)c2cccc(OC)c2C1=O)C(=O)OC | 15 | 19 | 15.6 (≈ 38.5 µM) | 15.6 (≈ 38.5 µM) | inactive | 4.20 | 4.02 | – | – | –
4 | CC[C@H](C)[C@H](NC(=O)CSC1=C(C)C(=O)c2cccc(OC)c2C1=O)C(=O)OC | – | – | – | – | inactive | – | – | inactive | inactive | –
5 | COC(=O)[C@@H](NC(=O)CSC1=C(OC)C(=O)c2ccccc2C1=O)C(C)C | 20 | 18 | 15.6 (≈ 39.9 µM) | 15.6 (≈ 39.9 µM) | inactive | 4.25 | 4.03 | – | – | –
6 | COC(=O)CCCNC(=O)CSC1=C(OC)C(=O)c2ccccc2C1=O | 26 | 26 | 15.6 (≈ 41.3 µM) | 15.6 (≈ 41.3 µM) | inactive | 4.61 | 4.62 | – | – | –
7 | COC(=O)CNC(=O)CSC1=C(C)C(=O)c2ccccc2C1=O | 22 | 23 | 15.6 (≈ 46.8 µM) | 15.6 (≈ 46.8 µM) | inactive | – | – | – | – | –
8 | COC(=O)CNC(=O)CSC1=C(OC)C(=O)c2ccccc2C1=O | 16 | 17 | 15.6 (≈ 44.7 µM) | 15.6 (≈ 44.7 µM) | inactive | 4.92 | 4.11 | – | – | –
9 | COC(=O)[C@H](CC(C)C)NC(=O)CSC1=C(OC)C(=O)c2ccccc2C1=O | 19 | 21 | 7.8 (≈ 19.2 µM) | 62.5 (≈ 154 µM) | inactive | 4.59 | 4.20 | – | – | –
10 | COC(=O)[C@H](C)NC(=O)CSC1=C(C)C(=O)c2ccccc2C1=O | 26 | 23 | 15.6 (≈ 44.9 µM) | 15.6 (≈ 44.9 µM) | inactive | – | – | – | – | –
11 | COC(=O)[C@H](C)NC(=O)CSC1=CC(=O)c2cccc(OC)c2C1=O | – | 15 | 7.8 (≈ 21.5 µM) | – | inactive | – | – | inactive | – | –
12 | COC(=O)[C@H](Cc1ccccc1)NC(=O)CSC1=CC(=O)c2cccc(OC)c2C1=O | 17 | 15 | 7.8 (≈ 17.7 µM) | 7.8 (≈ 17.7 µM) | inactive | 4.40 | 4.24 | – | – | –
13 | COC(=O)CCCNC(=O)CSC1=C(C)C(=O)c2ccccc2C1=O | 12 | 13 | 15.6 (≈ 43.2 µM) | 15.6 (≈ 43.2 µM) | inactive | – | – | – | – | –
14 | COC(=O)CNC(=O)CSC1=C(C)C(=O)c2cccc(OC)c2C1=O | 21 | 20 | 125 (≈ 344 µM) | 125 (≈ 344 µM) | inactive | – | – | – | – | –
15 | CC[C@H](C)[C@H](NC(=O)CSC1=C(C)C(=O)c2ccccc2C1=O)C(=O)OC | 19 | 16 | 15.6 (≈ 40.1 µM) | 15.6 (≈ 40.1 µM) | inactive | – | – | – | – | –
16 | OC(Cn1cncn1)(Cn1cncn1)c1ccc(F)cc1F | – | – | – | – | inactive | – | – | inactive | inactive | –
17 | COC(=O)[C@@H](NC(=O)CSC1=C(C)C(=O)c2cccc(OC)c2C1=O)C(C)C | 13 | 12 | 15.6 (≈ 38.5 µM) | 7.8 (≈ 19.2 µM) | inactive | – | – | – | – | –

Row | SMILES | zone of inhibition at 100 µg/disc (Candida albicans [1]) [mm] | zone of inhibition at 100 µg/disc (Staphylococcus aureus [2]) [mm] | MIC (Staphylococcus aureus [3]) [µg/mL] | MIC (Candida albicans [4]) [µg/mL] | diameter of the inhibition zone (DIZ) (Pseudomonas aeruginosa) | pIC50 (SAS) | pIC50 (HeLa) | diameter of the inhibition zone (DIZ) (Candida albicans [1]) | diameter of the inhibition zone (DIZ) (Staphylococcus aureus [2]) | zone of inhibition at 100 µg/disc (Pseudomonas aeruginosa; MTCC 201, 24 h, read-out: DIZ) [mm]
18 | COC(=O)[C@H](Cc1ccccc1)NC(=O)CSC1=C(C)C(=O)c2cccc(OC)c2C1=O | 13 | 15 | 125 (≈ 276 µM) | 125 (≈ 276 µM) | inactive | 4.25 | < 4.00 | – | – | –
19 | COC(=O)CCCNC(=O)CSC1=C(C)C(=O)c2cccc(OC)c2C1=O | 21 | 20 | 15.6 (≈ 39.9 µM) | 15.6 (≈ 39.9 µM) | inactive | – | – | – | – | –
20 | O=C1C=C(O)C(=O)c2ccccc21 [LAWSONE] | 14 | 12 | 125 (≈ 718 µM) | 250 (≈ 1440 µM) | inactive | < 4.00 | < 4.00 | – | – | –
21 | COC(=O)CCCNC(=O)CSC1=CC(=O)c2cccc(OC)c2C1=O | – | 12 | – | – | inactive | – | – | inactive | – | –
22 | COC(=O)CNC(=O)CSC1=CC(=O)c2cccc(OC)c2C1=O | 19 | 19 | 3.9 (≈ 11.2 µM) | 7.9 (≈ 22.6 µM) | inactive | < 4.00 | < 4.00 | – | – | –
23 | COC(=O)[C@@H](NC(=O)CSC1=C(C)C(=O)c2ccccc2C1=O)C(C)C | 19 | 19 | 15.6 (≈ 41.6 µM) | 15.6 (≈ 41.6 µM) | inactive | 4.80 | 4.70 | – | – | –
24 | COC(=O)[C@H](C)NC(=O)CSC1=C(OC)C(=O)c2ccccc2C1=O | 26 | 19 | 62.5 (≈ 172 µM) | 62.5 (≈ 172 µM) | inactive | 4.85 | 4.41 | – | – | –
25 | COC(=O)[C@H](Cc1ccccc1)NC(=O)CSC1=C(OC)C(=O)c2ccccc2C1=O | – | 14 | 62.5 (≈ 142 µM) | – | inactive | – | – | inactive | – | –
26 | COC(=O)[C@@H](NC(=O)CSC1=CC(=O)c2cccc(OC)c2C1=O)C(C)C | 12 | 15 | 15.6 (≈ 39.9 µM) | 15.6 (≈ 39.9 µM) | inactive | 4.35 | < 4.00 | – | – | –
27 | COC(=O)[C@H](CC(C)C)NC(=O)CSC1=CC(=O)c2cccc(OC)c2C1=O | 12 | 11 | 7.8 (≈ 19.2 µM) | 7.8 (≈ 19.2 µM) | inactive | – | – | – | – | –
28 | CN[C@@H]1[C@H](O[C@H]2[C@H](O[C@H]3[C@H](O)[C@@H](O)[C@H](N=C(N)N)[C@@H](O)[C@@H]3N=C(N)N)O[C@@H](C)[C@]2(O)C=O)O[C@@H](CO)[C@H](O)[C@H]1O [STREPTOMYCIN] | – | 24 | 3.9 (≈ 6.71 µM) | – | – | – | – | inactive | – | 13
29 | O=C1C=CC(=O)c2c(O)cccc21 | – | – | – | – | inactive | – | – | inactive | inactive | –
30 | COC(=O)[C@H](Cc1ccccc1)NC(=O)CSC1=C(C)C(=O)c2ccccc2C1=O | 16 | 13 | 15.6 (≈ 36.8 µM) | 15.6 (≈ 36.8 µM) | inactive | – | – | – | – | –
31 | COC(=O)[C@H](CC(C)C)NC(=O)CSC1=C(C)C(=O)c2cccc(OC)c2C1=O | 25 | 21 | 7.8 (≈ 18.6 µM) | 7.8 (≈ 18.6 µM) | inactive | 4.11 | < 4.00 | – | – | –
32 | CC[C@H](C)[C@H](NC(=O)CSC1=C(OC)C(=O)c2ccccc2C1=O)C(=O)OC | 12 | 15 | 7.8 (≈ 19.2 µM) | 7.8 (≈ 19.2 µM) | inactive | 4.22 | 4.09 | – | – | –
33 | CC1=CC(=O)c2ccccc2C1=O [MENADIONE] | 11 | 11 | 15.6 (≈ 90.6 µM) | 15.6 (≈ 90.6 µM) | inactive | 4.85 | 4.74 | – | – | –
34 | CC1=CC(=O)c2c(O)cccc2C1=O [PLUMBAGIN] | 12 | 12 | 125 (≈ 664 µM) | 125 (≈ 664 µM) | inactive | 5.52 | 4.59 | – | – | –
